# Data: ChEMBL document CHEMBL3352559, “Synthesis and pharmacological investigation of aralkyl diamine derivatives as potential triple reuptake inhibitors” (Eur J Med Chem, 2014)
# Assays:
# [1] = Acute toxicity in KM mouse assessed as survival at 900 mg/kg, po up to 14 days (reference value: 100%); format: organism-based; design: dose 900 mg/kg, route oral; conditions: in vivo
# [2] = target: 5-hydroxytryptamine receptor 2A (Homo sapiens) (UniProt P28223); assay: Displacement of [3H]ketanserin from human 5-HT2A receptor at 10 uM relative to control
# Procedure, shortened: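 Outsourced CNS receptor panel (55 binding assays); compound tested at 10 μM in primary radioligand binding; specific binding inhibition expressed relative to control, with >50% inhibition taken as a significant effect.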
# Salmonella typhimurium = assay: Mutagenic activity in Salmonella typhimurium TA100 assessed as number of reversion mutation at 30 ug/plate; format: toxicity, organism-based; conditions: salmonella enterica subsp. enterica serovar typhimurium
# Procedure, shortened: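 Ames reversion test in Salmonella typhimurium TA98 and TA100, with and without rat liver S9 metabolic activation. Compound was dissolved in DMSO and added at 3–5000 μg/plate. Each dose, vehicle and positive control was plated in triplicate, and revertant colonies were counted.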
# [3] = target: Delta-type opioid receptor (Homo sapiens) (UniProt P41143); assay: Displacement of [3H] DADLE from human delta opioid receptor at 10 uM relative to control
# Procedure, shortened: (§1)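 Outsourced CNS panel of 55 receptor binding assays run by Cerep. Compound tested at 10 μM, the default primary-binding concentration, with inhibition expressed relative to control. Inhibition above 50% taken as a significant effect.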
# Homo sapiens = species on record: Homo sapiens; assay: Displacement of [3H]GABA from GABA receptor (unknown origin) at 10 uM relative to control; procedure, shortened: as §1
# [4] = target: D(2) dopamine receptor (Homo sapiens) (UniProt P14416); assay: Displacement of [3H]N-Methylspiperone from human dopamine D2S receptor at 10 uM relative to control; procedure, shortened: as §1
# Sequence of D(2) dopamine receptor (Homo sapiens) (P14416 whole entry): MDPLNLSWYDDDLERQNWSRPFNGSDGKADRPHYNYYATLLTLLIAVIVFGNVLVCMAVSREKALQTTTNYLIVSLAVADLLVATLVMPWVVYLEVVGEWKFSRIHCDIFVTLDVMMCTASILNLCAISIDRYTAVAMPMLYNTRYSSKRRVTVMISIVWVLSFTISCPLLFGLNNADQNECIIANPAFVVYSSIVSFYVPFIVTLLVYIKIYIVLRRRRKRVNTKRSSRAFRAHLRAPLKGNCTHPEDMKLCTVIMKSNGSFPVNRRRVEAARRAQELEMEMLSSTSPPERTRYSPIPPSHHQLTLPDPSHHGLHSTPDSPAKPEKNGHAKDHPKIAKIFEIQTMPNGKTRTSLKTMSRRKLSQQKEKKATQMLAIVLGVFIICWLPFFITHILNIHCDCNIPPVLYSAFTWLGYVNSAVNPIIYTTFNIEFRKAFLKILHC
# Sequence of 5-hydroxytryptamine receptor 2A (Homo sapiens) (P28223 whole entry): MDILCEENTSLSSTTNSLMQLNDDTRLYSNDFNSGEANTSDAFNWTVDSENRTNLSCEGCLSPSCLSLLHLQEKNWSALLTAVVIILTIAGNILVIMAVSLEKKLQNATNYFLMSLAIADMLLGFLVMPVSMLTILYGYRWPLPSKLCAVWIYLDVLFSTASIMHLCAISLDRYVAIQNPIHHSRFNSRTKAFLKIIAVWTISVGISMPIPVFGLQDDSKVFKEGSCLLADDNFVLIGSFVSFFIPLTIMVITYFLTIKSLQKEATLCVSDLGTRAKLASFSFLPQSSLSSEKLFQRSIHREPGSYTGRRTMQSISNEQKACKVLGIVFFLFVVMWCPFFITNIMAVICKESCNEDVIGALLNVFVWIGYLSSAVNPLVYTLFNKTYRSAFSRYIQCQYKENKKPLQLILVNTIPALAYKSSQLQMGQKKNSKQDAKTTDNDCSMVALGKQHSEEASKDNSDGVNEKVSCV
# Sequence of Delta-type opioid receptor (Homo sapiens) (P41143 whole entry): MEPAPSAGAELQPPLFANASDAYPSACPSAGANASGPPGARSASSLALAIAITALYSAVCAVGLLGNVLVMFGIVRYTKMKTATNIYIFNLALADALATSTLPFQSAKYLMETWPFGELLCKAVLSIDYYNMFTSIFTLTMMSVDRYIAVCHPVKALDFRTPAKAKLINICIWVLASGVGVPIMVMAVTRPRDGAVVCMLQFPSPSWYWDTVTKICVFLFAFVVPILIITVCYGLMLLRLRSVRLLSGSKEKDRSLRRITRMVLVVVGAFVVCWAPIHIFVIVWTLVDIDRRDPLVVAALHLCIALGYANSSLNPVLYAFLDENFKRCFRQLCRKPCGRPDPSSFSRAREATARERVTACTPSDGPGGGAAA
structure (smiles),measurement,setting,value
CN(C)CCC(c1ccc(Cl)c(Cl)c1)N1CCOCC1 (stereo unspecified),survival at 336 h,[1],40%
same,inhibition,[2],32.1%
same,Activity,Salmonella typhimurium,75
same,inhibition,[3],-1.1%
same,inhibition,Homo sapiens,9.8%
same,inhibition,[4],4%
